Measurements from paper PMC3227224 (The Journal of neuroscience : the official journal of the …, 2011).

Tested on: γ-secretase
Type: in vivo, J20 hAPP transgenic mice
Method in brief: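 Mice of either sex, probe guide in left hippocampus (bregma −3.1 mm, 2.5 mm lateral, 1.2 mm below dura, 12° angle), freely moving in Raturn cages on 12 h light/dark. γ-Secretase inhibitor 3 mg/kg i.p. given during ongoing microdialysis; hourly dialysates in refrigerated collector. Aβ38/40/42 by multiplex electrochemiluminescence (C-terminal-specific capture, SULFO-TAG 6E10 detection), in duplicate; half-lives calculated.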

C[C@H](NC(=O)Cc1cc(F)cc(F)c1)C(=O)N[C@H]1N=C(c2ccccc2)c2ccccc2N(C)C1=O [Compound E]
t1/2 of decline of total ISF Aβ after Compound E (3 mo tg (plaque-free) J20 mice, Compound E 3 mg/kg i.p. at time 0 h, ISF sampled hourly at 1 μl/min, Aβ ELISA): ~ 2 h
ISF Aβ38, Aβ40 and Aβ42 after Compound E in young mice (young plaque-free (3 mo) tg mouse, first 5 h after Compound E 3 mg/kg i.p.): all 3 peptides fell together
